ChEMBL document CHEMBL1135470, “Synthesis and protein kinase inhibitory activity of balanol analogues with modified benzophenone subunits” (J Med Chem, 2002)

The molecules below were run against T1, Protein kinase C epsilon type (Homo sapiens, UniProt Q02156) (assay: Inhibition of partially purified recombinant human calcium insensitive protein kinase C epsilon).
T1 sequence (Q02156 whole entry): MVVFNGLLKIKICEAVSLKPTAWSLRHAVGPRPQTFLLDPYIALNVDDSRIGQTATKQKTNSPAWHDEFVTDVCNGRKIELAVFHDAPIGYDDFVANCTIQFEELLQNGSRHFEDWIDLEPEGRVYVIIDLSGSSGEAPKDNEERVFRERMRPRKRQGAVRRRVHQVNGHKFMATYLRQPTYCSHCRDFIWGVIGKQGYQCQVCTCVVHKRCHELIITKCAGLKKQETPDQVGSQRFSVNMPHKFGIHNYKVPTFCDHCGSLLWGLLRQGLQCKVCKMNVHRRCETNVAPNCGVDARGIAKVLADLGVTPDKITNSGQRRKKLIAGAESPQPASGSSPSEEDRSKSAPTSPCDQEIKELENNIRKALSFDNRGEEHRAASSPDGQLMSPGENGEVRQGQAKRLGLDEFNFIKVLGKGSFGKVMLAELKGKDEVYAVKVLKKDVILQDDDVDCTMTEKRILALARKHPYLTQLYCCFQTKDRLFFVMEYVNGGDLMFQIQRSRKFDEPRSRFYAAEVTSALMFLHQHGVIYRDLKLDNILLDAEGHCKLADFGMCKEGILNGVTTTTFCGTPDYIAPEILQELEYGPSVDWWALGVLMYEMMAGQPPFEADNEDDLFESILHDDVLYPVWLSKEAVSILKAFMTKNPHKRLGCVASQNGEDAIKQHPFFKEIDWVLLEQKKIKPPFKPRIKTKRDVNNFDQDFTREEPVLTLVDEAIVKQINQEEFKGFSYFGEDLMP

IC50 [µM] | SMILES
3.5 | O=C(NC1CNCCC[C@H]1OC(=O)c1cc(O)c(C(=O)c2ccccc2C(=O)O)c(O)c1)c1ccc(O)cc1 (some centres undefined)
16 | O=C(NC1CNCCC[C@H]1OC(=O)c1cc(O)c(C2OC(=O)c3cccc(O)c32)c(O)c1)c1ccc(O)cc1 (some centres undefined)
8 | O=C(NC1CNCCC[C@H]1OC(=O)c1cc(O)c(C(=O)c2ccccc2O)c(O)c1)c1ccc(O)cc1 (some centres undefined)
8.1 | O=C(NC1CNCCC[C@H]1OC(=O)c1cc(O)c(C(=O)c2ncccc2C(=O)O)c(O)c1)c1ccc(O)cc1 (some centres undefined)
3.3 | O=C(NC1CNCC1OC(=O)c1cc(O)c2c(c1)C(=O)c1cccc(O)c1C2=O)c1ccc(O)cc1 (centres undefined)

Continued, molecule first:

SMILES | IC50 [µM]
O=C(NC1CCCC1OC(=O)c1ccc(C(=O)c2c(O)cccc2C(=O)O)cc1)c1ccc(O)cc1 (centres undefined) | 30
O=C(NC1CNCC1OC(=O)c1ccc(-c2c(O)cccc2C(=O)O)cc1)c1ccc(O)cc1 (centres undefined) | > 50
Cc1cc(C(=O)OC2CCCC2NC(=O)c2ccc(O)cc2)cc(C)c1C(=O)c1c(O)cccc1C(=O)O (centres undefined) | > 50
O=C(NC1CNCC1OC(=O)c1cc(O)c(C(=O)Nc2ccccc2C(=O)O)c(O)c1)c1ccc(O)cc1 (centres undefined) | 39
O=C(NC1CNCCC[C@H]1OC(=O)c1cc(O)c(C(=O)C2CCCC[C@@H]2C(=O)O)c(O)c1)c1ccc(O)cc1 (some centres undefined) | 97

What follows are molecules tested against cAMP-dependent protein kinase catalytic subunit alpha (Bos taurus, UniProt P00517) (assay: Inhibition of cAMP-dependent Protein kinase A (PKA)).

IC50 [µM] | SMILES
1 | O=C(NC1CNCCC[C@H]1OC(=O)c1cc(O)c(C(=O)c2ccccc2C(=O)O)c(O)c1)c1ccc(O)cc1 (some centres undefined)
0.3 | O=C(NC1CNCCC[C@H]1OC(=O)c1cc(O)c(C2OC(=O)c3cccc(O)c32)c(O)c1)c1ccc(O)cc1 (some centres undefined)
0.44 | O=C(NC1CNCCC[C@H]1OC(=O)c1cc(O)c(C(=O)c2ccccc2O)c(O)c1)c1ccc(O)cc1 (some centres undefined)
1.2 | O=C(NC1CNCC1OC(=O)c1cc(O)c2c(c1)C(=O)c1cccc(O)c1C2=O)c1ccc(O)cc1 (centres undefined)

Second part, the molecule before the results:

SMILES | IC50 [µM]
O=C(NC1CCCC1OC(=O)c1ccc(C(=O)c2c(O)cccc2C(=O)O)cc1)c1ccc(O)cc1 (centres undefined) | 1.7
O=C(NC1CNCC1OC(=O)c1cc(O)c(C(=O)Nc2ccccc2C(=O)O)c(O)c1)c1ccc(O)cc1 (centres undefined) | 1.9
O=C(NC1CNCCC[C@H]1OC(=O)c1cc(O)c(C(=O)C2CCCC[C@@H]2C(=O)O)c(O)c1)c1ccc(O)cc1 (some centres undefined) | 7.9

What follows are molecules tested against Protein kinase C beta type (Homo sapiens, UniProt P05771) (assay: Inhibition of partially purified recombinant human calcium sensitive protein kinase C beta 2).
Outline: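 Enzyme source was partially purified recombinant human PKC isozymes and PKA. IC50 was calculated from four-point curves of 10-fold dilutions, following a previously published procedure.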

Chain of Protein kinase C beta type (P05771 whole entry): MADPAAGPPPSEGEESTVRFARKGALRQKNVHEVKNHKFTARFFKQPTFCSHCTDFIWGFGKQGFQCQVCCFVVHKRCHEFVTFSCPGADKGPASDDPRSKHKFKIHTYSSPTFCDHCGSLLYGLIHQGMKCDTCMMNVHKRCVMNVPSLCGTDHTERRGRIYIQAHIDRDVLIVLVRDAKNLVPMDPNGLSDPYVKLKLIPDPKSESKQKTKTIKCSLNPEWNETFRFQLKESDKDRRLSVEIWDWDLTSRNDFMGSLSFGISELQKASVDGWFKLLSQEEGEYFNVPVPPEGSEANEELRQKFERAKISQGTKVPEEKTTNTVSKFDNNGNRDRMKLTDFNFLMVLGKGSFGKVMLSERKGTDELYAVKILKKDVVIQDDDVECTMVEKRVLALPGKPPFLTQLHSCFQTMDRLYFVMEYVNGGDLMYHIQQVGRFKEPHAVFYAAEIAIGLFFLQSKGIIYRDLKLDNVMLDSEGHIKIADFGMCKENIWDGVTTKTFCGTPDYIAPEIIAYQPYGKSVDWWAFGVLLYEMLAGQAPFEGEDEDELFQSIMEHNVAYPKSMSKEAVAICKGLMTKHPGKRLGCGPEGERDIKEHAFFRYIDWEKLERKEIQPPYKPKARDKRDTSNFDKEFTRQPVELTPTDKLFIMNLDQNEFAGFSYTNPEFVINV

IC50 [µM] | SMILES
3.7 | O=C(NC1CNCCC[C@H]1OC(=O)c1cc(O)c(C(=O)c2ccccc2C(=O)O)c(O)c1)c1ccc(O)cc1 (some centres undefined)
0.8 | O=C(NC1CNCCC[C@H]1OC(=O)c1cc(O)c(C2OC(=O)c3cccc(O)c32)c(O)c1)c1ccc(O)cc1 (some centres undefined)
38 | O=C(NC1CNCCC[C@H]1OC(=O)c1cc(O)c(C(=O)c2ccccc2O)c(O)c1)c1ccc(O)cc1 (some centres undefined)
13 | O=C(NC1CNCCC[C@H]1OC(=O)c1cc(O)c(C(=O)c2ncccc2C(=O)O)c(O)c1)c1ccc(O)cc1 (some centres undefined)
25 | O=C(NC1CNCC1OC(=O)c1cc(O)c2c(c1)C(=O)c1cccc(O)c1C2=O)c1ccc(O)cc1 (centres undefined)

Second part, the molecule before the results:

SMILES | IC50 [µM]
O=C(NC1CCCC1OC(=O)c1ccc(C(=O)c2c(O)cccc2C(=O)O)cc1)c1ccc(O)cc1 (centres undefined) | 4.5
O=C(NC1CNCC1OC(=O)c1ccc(-c2c(O)cccc2C(=O)O)cc1)c1ccc(O)cc1 (centres undefined) | 40
Cc1cc(C(=O)OC2CCCC2NC(=O)c2ccc(O)cc2)cc(C)c1C(=O)c1c(O)cccc1C(=O)O (centres undefined) | > 50
O=C(NC1CNCC1OC(=O)c1cc(O)c(C(=O)Nc2ccccc2C(=O)O)c(O)c1)c1ccc(O)cc1 (centres undefined) | 117
O=C(NC1CNCCC[C@H]1OC(=O)c1cc(O)c(C(=O)C2CCCC[C@@H]2C(=O)O)c(O)c1)c1ccc(O)cc1 (some centres undefined) | 124

The molecules below were run against Protein kinase C alpha type (Homo sapiens, UniProt P17252) (assay: Inhibition of partially purified recombinant human calcium sensitive protein kinase C alpha).

IC50 [µM] | SMILES
10 | O=C(NC1CNCCC[C@H]1OC(=O)c1cc(O)c(C(=O)c2ccccc2C(=O)O)c(O)c1)c1ccc(O)cc1 (some centres undefined)
18 | O=C(NC1CNCCC[C@H]1OC(=O)c1cc(O)c(C2OC(=O)c3cccc(O)c32)c(O)c1)c1ccc(O)cc1 (some centres undefined)
97 | O=C(NC1CNCCC[C@H]1OC(=O)c1cc(O)c(C(=O)c2ccccc2O)c(O)c1)c1ccc(O)cc1 (some centres undefined)
37 | O=C(NC1CNCCC[C@H]1OC(=O)c1cc(O)c(C(=O)c2ncccc2C(=O)O)c(O)c1)c1ccc(O)cc1 (some centres undefined)
43 | O=C(NC1CNCC1OC(=O)c1cc(O)c2c(c1)C(=O)c1cccc(O)c1C2=O)c1ccc(O)cc1 (centres undefined)

The remaining lines, values behind:

SMILES | IC50 [µM]
O=C(NC1CCCC1OC(=O)c1ccc(C(=O)c2c(O)cccc2C(=O)O)cc1)c1ccc(O)cc1 (centres undefined) | 34
O=C(NC1CNCC1OC(=O)c1ccc(-c2c(O)cccc2C(=O)O)cc1)c1ccc(O)cc1 (centres undefined) | > 50
Cc1cc(C(=O)OC2CCCC2NC(=O)c2ccc(O)cc2)cc(C)c1C(=O)c1c(O)cccc1C(=O)O (centres undefined) | > 50
O=C(NC1CNCC1OC(=O)c1cc(O)c(C(=O)Nc2ccccc2C(=O)O)c(O)c1)c1ccc(O)cc1 (centres undefined) | > 150
O=C(NC1CNCCC[C@H]1OC(=O)c1cc(O)c(C(=O)C2CCCC[C@@H]2C(=O)O)c(O)c1)c1ccc(O)cc1 (some centres undefined) | > 150

Species: Homo sapiens
Test: Inhibition of phorbol-12-myristate-13-acetate (PMA)induced superoxide burst in human neutrophils
Assay type: functional
Outline: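 A cellular assay in human neutrophils measured inhibition of the superoxide burst induced by phorbol-12-myristate-13-acetate (PMA). Compounds were tested up to a maximum of 10 μM. IC50 was calculated from four-point curves of 10-fold dilutions, following a previously published procedure.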

IC50 [µM] | SMILES
> 10 | O=C(NC1CNCCC[C@H]1OC(=O)c1cc(O)c(C(=O)c2ccccc2C(=O)O)c(O)c1)c1ccc(O)cc1 (some centres undefined)
> 10 | O=C(NC1CCCC1OC(=O)c1ccc(C(=O)c2c(O)cccc2C(=O)O)cc1)c1ccc(O)cc1 (centres undefined)
